Data: PubChem BioAssay AID624079 (The Scripps Research Institute Molecular Screening Center, 2012)
Several values for one entry are separate records, joined by “and”; a condition that tells them apart may be missing. Identical values can stand only once.

Molecular target: metallo-beta-lactamase VIM-2 (Pseudomonas aeruginosa)
Test: inhibition of VIM-2 nitrocefin cleavage – biochemical, absorbance, probe candidates and analogs, late-stage follow-up (AID 624079)
Conditions: purified VIM-2, nitrocefin hydrolysis, epi-absorbance
Method in brief: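 Dosing – dilution series with 60 µM top concentration · Material – purified VIM-2 enzyme · Input – VIM-2 at 0.132 nM final · Technique – hydrolysis product quenching plate fluorescence, 480 nm excitation, 530 nm emission · Timing – 15 min preincubation plus 25 min reaction, 25 °C · Repeats – triplicate dilution series per compound · Read-out – four-parameter IC50 from OD-converted fluorescence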

SMILES	IC50
CN1CCN(NC(=O)CN2C(=O)/C(=C/c3c(Cl)ccc(Cl)c3Cl)SC2=S)CC1	0.548 µM
CN1CCN(NC(=O)CN2C(=O)/C(=C/c3c(Cl)cccc3Cl)SC2=S)CC1	3.98 µM and 4.55 µM
